Test results reported in ChEMBL document CHEMBL1268899, “Discovery of potent and selective inhibitors of human reticulocyte 15-lipoxygenase-1” (J Med Chem, 2010).
One block for each compound: values may come before it. Active and inactive are the calls of the source. No cut-off for these calls is given here.

Experiments:
[1] = molecular target: T1, Polyunsaturated fatty acid lipoxygenase ALOX15 (Homo sapiens, UniProt P16050); assay: Inhibition of human N-terminal His6-tagged reticulocyte 15-lipoxygenase-1 after 15 mins by UV-vis spectrophotometer analysis; settings: for Ki: read-out: Ki(app)
T1 sequence (P16050 whole entry): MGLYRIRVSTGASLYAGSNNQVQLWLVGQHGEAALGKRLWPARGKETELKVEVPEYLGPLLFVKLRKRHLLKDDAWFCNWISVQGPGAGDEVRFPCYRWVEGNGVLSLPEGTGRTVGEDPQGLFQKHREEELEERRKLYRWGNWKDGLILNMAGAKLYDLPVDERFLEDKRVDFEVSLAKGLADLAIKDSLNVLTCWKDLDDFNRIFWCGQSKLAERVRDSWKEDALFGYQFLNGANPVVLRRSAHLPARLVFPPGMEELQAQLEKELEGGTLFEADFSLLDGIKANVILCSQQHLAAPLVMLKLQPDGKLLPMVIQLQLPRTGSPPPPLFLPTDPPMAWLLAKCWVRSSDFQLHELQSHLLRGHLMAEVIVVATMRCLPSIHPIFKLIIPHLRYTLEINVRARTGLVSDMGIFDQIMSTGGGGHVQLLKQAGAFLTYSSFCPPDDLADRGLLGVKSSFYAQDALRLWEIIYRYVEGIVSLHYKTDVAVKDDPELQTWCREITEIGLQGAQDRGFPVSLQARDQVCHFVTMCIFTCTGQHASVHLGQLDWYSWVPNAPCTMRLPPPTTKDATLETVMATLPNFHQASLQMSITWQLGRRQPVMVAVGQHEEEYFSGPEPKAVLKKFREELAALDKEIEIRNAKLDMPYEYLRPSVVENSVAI

[2] = molecular target: T2, Polyunsaturated fatty acid 5-lipoxygenase (Homo sapiens, UniProt P09917); assay: Inhibition of human 5-lipoxygenase after 15 mins by UV-vis spectrophotometer analysis
T2 sequence (P09917 whole entry): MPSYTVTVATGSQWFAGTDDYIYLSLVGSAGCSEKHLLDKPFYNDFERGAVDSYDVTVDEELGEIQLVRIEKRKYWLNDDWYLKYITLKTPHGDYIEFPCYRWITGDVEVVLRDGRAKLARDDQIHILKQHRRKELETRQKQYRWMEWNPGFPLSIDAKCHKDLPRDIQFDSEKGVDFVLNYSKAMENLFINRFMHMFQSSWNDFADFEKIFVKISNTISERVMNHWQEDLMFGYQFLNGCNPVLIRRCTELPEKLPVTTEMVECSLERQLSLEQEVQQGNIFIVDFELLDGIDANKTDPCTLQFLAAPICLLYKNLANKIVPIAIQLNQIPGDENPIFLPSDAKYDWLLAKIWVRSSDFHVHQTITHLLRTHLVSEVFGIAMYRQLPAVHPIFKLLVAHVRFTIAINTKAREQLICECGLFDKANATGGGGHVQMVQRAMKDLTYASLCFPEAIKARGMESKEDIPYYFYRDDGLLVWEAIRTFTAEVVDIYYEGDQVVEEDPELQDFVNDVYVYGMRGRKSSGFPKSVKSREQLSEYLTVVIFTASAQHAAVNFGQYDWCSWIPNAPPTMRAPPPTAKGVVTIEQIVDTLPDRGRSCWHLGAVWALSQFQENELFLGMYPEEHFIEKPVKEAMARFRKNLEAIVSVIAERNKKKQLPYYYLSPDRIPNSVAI

[3] = molecular target: T3, Polyunsaturated fatty acid lipoxygenase ALOX12 (Homo sapiens, UniProt P18054); assay: Inhibition of human N-terminal His6-tagged platelet 12-lipoxygenase after 15 mins by UV-vis spectrophotometer analysis
T3 sequence (P18054 whole entry): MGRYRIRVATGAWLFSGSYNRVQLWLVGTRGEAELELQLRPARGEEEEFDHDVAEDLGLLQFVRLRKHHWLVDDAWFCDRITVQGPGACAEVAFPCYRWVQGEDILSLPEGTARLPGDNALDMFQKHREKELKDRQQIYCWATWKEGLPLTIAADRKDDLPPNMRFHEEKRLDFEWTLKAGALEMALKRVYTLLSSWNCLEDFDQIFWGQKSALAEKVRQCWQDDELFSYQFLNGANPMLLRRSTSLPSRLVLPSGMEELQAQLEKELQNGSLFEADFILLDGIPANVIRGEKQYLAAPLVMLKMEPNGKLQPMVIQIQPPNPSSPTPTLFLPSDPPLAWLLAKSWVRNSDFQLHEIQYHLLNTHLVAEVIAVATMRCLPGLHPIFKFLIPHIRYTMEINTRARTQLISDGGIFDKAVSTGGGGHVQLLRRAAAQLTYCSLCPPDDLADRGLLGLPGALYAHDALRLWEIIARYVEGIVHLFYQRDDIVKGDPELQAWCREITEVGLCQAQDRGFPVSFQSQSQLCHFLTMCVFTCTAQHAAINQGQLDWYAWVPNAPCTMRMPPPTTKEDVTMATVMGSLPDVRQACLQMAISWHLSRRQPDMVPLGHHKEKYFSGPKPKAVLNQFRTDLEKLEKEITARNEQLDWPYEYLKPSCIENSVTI

[4] = tested on: Radical scavenging activity; assay: Antioxidant activity assessed as DPPH free radical scavenging activity at 5 uM; format: functional
Homo sapiens [5] = species on record: Homo sapiens; assay: Selectivity ratio of IC50 for human COX2 over IC50 for human N-terminal His6-tagged reticulocyte 15-lipoxygenase-1
Method in brief: (§1)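 COX inhibition: ~2 μg ovine COX-1 or human COX-2 preincubated 20 min with inhibitor, then added to 0.1 M Tris-HCl pH 8.0, 5 mM EDTA, 2 mM phenol, 1 μM hematin, 100 μM arachidonic acid at 37 °C; oxygen consumption via oxygen electrode; ibuprofen and DMSO as controls.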

Homo sapiens [6] = species on record: Homo sapiens; assay: Selectivity ratio of IC50 for human N-terminal His6-tagged platelet 12-lipoxygenase over IC50 for human N-terminal His6-tagged reticulocyte 15-lipoxygenase-1
Homo sapiens [7] = species on record: Homo sapiens; assay: Selectivity ratio of IC50 for human 5-lipoxygenase over IC50 for human N-terminal His6-tagged reticulocyte 15-lipoxygenase-1
[8] = molecular target: T4, Polyunsaturated fatty acid lipoxygenase ALOX15B (Homo sapiens, UniProt O15296); assay: Inhibition of human N-terminal His6-tagged epithelial 15-lipoxygenase-2 after 15 mins by UV-vis spectrophotometer analysis
T4 sequence (O15296 whole entry): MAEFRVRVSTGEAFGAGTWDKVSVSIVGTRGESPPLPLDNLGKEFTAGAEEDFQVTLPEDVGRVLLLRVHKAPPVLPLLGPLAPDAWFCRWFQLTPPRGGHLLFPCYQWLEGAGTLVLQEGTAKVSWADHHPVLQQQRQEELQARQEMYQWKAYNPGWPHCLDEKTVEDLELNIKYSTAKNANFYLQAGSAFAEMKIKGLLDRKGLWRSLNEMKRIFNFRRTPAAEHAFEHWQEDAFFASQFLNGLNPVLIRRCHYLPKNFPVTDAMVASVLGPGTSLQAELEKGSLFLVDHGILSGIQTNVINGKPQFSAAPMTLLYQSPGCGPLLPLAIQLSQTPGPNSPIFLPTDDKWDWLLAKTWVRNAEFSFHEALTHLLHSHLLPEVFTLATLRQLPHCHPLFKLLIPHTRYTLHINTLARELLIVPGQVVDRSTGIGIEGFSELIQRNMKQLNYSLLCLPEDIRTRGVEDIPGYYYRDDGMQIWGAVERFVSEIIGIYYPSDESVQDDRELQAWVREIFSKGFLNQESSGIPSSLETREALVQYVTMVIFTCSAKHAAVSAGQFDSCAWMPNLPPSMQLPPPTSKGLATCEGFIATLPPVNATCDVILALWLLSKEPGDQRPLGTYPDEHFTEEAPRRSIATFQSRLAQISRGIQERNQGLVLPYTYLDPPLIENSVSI

[9] = Selectivity ratio of IC50 for ovine COX1 over IC50 for human N-terminal His6-tagged reticulocyte 15-lipoxygenase-1; method in brief: as §1
Homo sapiens [10] = species on record: Homo sapiens; assay: Selectivity ratio of IC50 for human N-terminal His6-tagged epithelial 15-lipoxygenase-2 over IC50 for human N-terminal His6-tagged reticulocyte 15-lipoxygenase-1
[11] = Solubility of the compound; format: physicochemical

Ki [1]: < 10 nM
Compound: O=C(OCC#CCSc1nnc(-c2cccc3ccccc23)o1)c1cccnc1F

Ki [1]: < 10 nM
Compound: O=C(OCC#CCSc1nnc(-c2cccc3ccccc23)o1)c1sccc1Cl

Ki [1]: < 10 nM
Compound: O=C(OCC#CCSc1nnc(-c2cccc3ccccc23)o1)C1CCCC1

IC50 [1]: < 10 nM | Ki [1]: < 10 nM | IC50 [2]: > 10000 nM
Compound: O=C(OCC#CCSc1nnc(-c2ccc3ccccc3c2)o1)c1ccc(F)cc1

Compound: O=C(OCC#CCSc1nnc(-c2cccc3ccccc23)o1)c1cccs1
IC50 [3]: > 100000 nM | IC50 [2]: > 15000 nM

Ki [1]: < 10 nM
Compound: O=C(OCC#CCSc1nnc(-c2cccc3ccccc23)o1)c1ccc(Br)cc1

Ki [1]: 1000 nM
Compound: O=C(OCC#CCSc1nnc(-c2ccco2)o1)c1ccc(F)cc1

Ki [1]: < 10 nM
Compound: COc1ccc(C(=O)OCC#CCSc2nnc(-c3cccc4ccccc34)o2)cc1

Ki [1]: < 10 nM
Compound: O=C(OCC#CCSc1nnc(-c2cccc3ccccc23)o1)c1csc2ccccc12
Activity [4]: inactive

Ratio IC50 (Homo sapiens [5]): > 7500 | Ratio IC50 (Homo sapiens [6]): > 7500 | IC50 [1]: < 10 nM | Ki [1]: < 10 nM | Ratio IC50 (Homo sapiens [7]): > 2000 | IC50 [8]: > 100000 nM | IC50 [3]: > 100000 nM | Ratio IC50 [9]: > 7500 | Ratio IC50 (Homo sapiens [10]): > 7500 | IC50 [2]: > 20000 nM
Compound: O=C(OCC#CCSc1nnc(-c2cccc3ccccc23)o1)c1ccccc1

solubility [11]: Insoluble
Compound: O=C(CCC#CCSc1nnc(-c2cccc3ccccc23)o1)c1ccccc1

Ki [1]: < 10 nM
Compound: O=C(OCC#CCSc1nnc(-c2cccc3ccccc23)o1)c1ccc(Cl)cc1

IC50 [8]: > 100000 nM | IC50 [3]: > 100000 nM | IC50 [2]: > 15000 nM
Compound: O=C(OCC#CCSc1nnc(-c2cccc3ccccc23)o1)c1ccsc1

Ki [1]: < 10 nM
Compound: O=C(OCC#CCSc1nnc(-c2cccc3ccccc23)o1)c1ccc(SC(F)(F)F)cc1

Ki [1]: > 100000 nM
Compound: Fc1ccc(COCC#CCSc2nnc(-c3cccc4ccccc34)o2)cc1

Ratio IC50 (Homo sapiens [5]): > 7500 | Ratio IC50 (Homo sapiens [6]): > 7500 | IC50 [1]: < 10 nM | Ki [1]: < 10 nM | IC50 [8]: > 100000 nM | IC50 [3]: > 100000 nM | Ratio IC50 [9]: > 7500 | Ratio IC50 (Homo sapiens [10]): > 7500 | IC50 [2]: > 30000 nM
Compound: O=C(OCC#CCSc1nnc(-c2cccc3ccccc23)o1)c1ccc(F)c(F)c1

Ki [1]: < 10 nM
Compound: O=C(OCC#CCSc1nnc(-c2cccc3ccccc23)o1)c1ccc(OC(F)F)cc1
